Assay results gathered from unrelated publications.
Each line is one published result; the experiments were not run side by side. pIC50: −log10 of the molar value.
Effect on: tubulin polymerisation
Mode: inhibitor

COc1ccc(S(=O)(=O)c2ccccc2)c(OC)c1OC — pIC50 (absorbance; pH 6.6): < 4.40
COc1cc2c(cc1O)CCN(Cc1cc(OC)c(OC)c(OC)c1)C2 — pIC50 (absorbance): < 4.70
COc1ccc(C(=O)c2cc3c(-c4ccccc4)c(O)ccc3o2)cc1 — pIC50 (absorbance): 5.55
CCCOc1ccc(Nc2cc(C)nc3ccc(Cl)cc23)cc1 — pIC50: < 4.00
COc1cc2c(cc1OS(N)(=O)=O)CCN(Cc1cc(OC)c(OC)c(OC)c1)C2 — pIC50 (absorbance): < 4.70
COc1ccc(Sc2ccccc2)c(OC)c1OC — pIC50 (absorbance; pH 6.6): < 4.40
COc1ccc(N(C)c2nc(C)nc3c2CCC3)cc1 — pIC50 (absorbance): 5.80
COc1ccc(/C=C\c2cc(OC)c(OC)c(OC)c2)cc1O — pIC50 (absorbance): 5.85
COc1ccc([S+]([O-])c2ccc(OC)c(OC)c2OC)cc1 (centres unmarked) — pIC50 (absorbance; pH 6.6): < 4.40
COc1ccc(N(C)c2nc(C)nc3c2C[C@@H](C)C3)cc1 (racemic) — pIC50 (absorbance): 5.72
CCCOc1ccc(N(C)c2cc(C)nc3ccc(Cl)cc23)cc1 — pIC50: 5.27
